# Assay outcomes from PubChem BioAssay.
# In the library only some 1.2% were active in any assay of this set; here they are far more common.
# Ec RNAP inh: inhibitors of Escherichia coli RNA polymerase. P0A8V2. E. coli RNA polymerase, fluorescence transcription assay. inhibition, %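 (tested at 10 µM)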. 62,000 tested, 0.2% active. AID 559; in the data active = inhibition above about 20%;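 note: 0% = enzyme without compound and 100% = no enzyme blank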
# AP ELISA ortho: orthogonal test for alternative complement pathway inhibitors; inhibition, % at 5 µM; 62,000 tested, 0.08% active; Human serum alternative complement pathway, LPS-coated ELISA, C3 deposition; tested in compound mixtures; AID 1235;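 active = inhibition above 30% in each of the two pooled mixtures holding the compound, so the lower value exceeds 30%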;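 note: 0% = serum in Mg-EGTA without compound and 100% = EDTA serum blank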
#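 Test system: human serum complement alternative pathway, C3 deposition onto LPS / Medium: Mg2+-EGTA GVB++ buffer containing human serum at 1:15 dilution / Probe or stimulus: Plate-bound LPS / Times: 1 h at 37 °C / Signal: ELISA with HRP anti-human C3 antibody, TMB substrate, absorbance 450 nm / Measure: percent inhibition / Repeats: two pool placements per compound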
# SKBR3 24h inh: SK-BR-3 proliferation inhibitors; 41,000 tested, 0.47% active; SK-BR-3 viability, CellTiter-Glo ATP luminescence, 24 h; active compounds read low; viability, % at 10 µM; AID 847;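 active = viability at or below the median of all test compounds minus 3 SD, in both replicates if run twice, cut at about 45% in these data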;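 note: 100% = median untreated cell wells and 0% = median positive control drug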
# HER2 expr 66K: inhibitors of human Her2 kinase expression; P04626; SKBR-3 HER2 protein level, AlphaScreen, 18-24 h; active compounds read low; HER2 level % of control, % at 10 µM; 65,000 tested, 0.69% active;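 active = HER2 level under 5% of the carrier-only control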;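 note: 100% = DMSO carrier and 0% = 500 nM PU-H71 HSP90 inhibitor; lower value means stronger loss of Her2 protein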
# TNAP act DEA: activates human TNAP at intermediate phosphate acceptor concentration; P05186; purified TNAP, CDP-star luminescence, 100 mM DEA, 30 min; active compounds read high; scale: 0 levamisole-inhibited, 1 vehicle-only enzyme; activation factor at 20 µM; 64,000 tested, under 10 active; AID 813;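 active = activation factor of at least 2 at 20 µM, relative to controls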
# MMP-13 inhibitor: inhibitors of human MMP13 | P45452 | MMP-13 fTHP FRET cleavage, Mca fluorescence | inhibition, % at 4 µM | 65,000 tested, 0.07% active;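 active = inhibition above the mean of compound-free control plate wells plus 3 SD, cut at about 14% in these data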;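 note: 0% = DMSO wells and 100% = wells with reference MMP-13 inhibitor after basal subtraction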
# * = called active by the depositor; . = no result given.
SMILES,Ec RNAP inh,AP ELISA ortho,SKBR3 24h inh,HER2 expr 66K,TNAP act DEA,MMP-13 inhibitor
COc1ccccc1-c1c(C)nn2c(N3CCC4(CC3)OCCO4)cc(C)nc12,8,14,.,114,0.9,2
CCCC1(CCC)NC(=O)N(CC(=O)Nc2cccc(OC)c2)C1=O,40*,7,.,104,0.9,0
O=C1CSC(=Nc2cc(Cl)ccc2Cl)N1,-5,-9,85,71,1,2
COc1ccc(-n2nnc3c(SCC(=O)NCC4CCCO4)ncnc32)cc1 (centres undefined),2,17,.,-0.9*,0.9,0
Cc1cc(Nc2ccc(F)cc2)n2nc(C)nc2n1,22*,15,.,117,1,8
COC(=O)c1[nH]c2ccc(C)cc2c1NC(=O)CN1CCCc2ccccc21,8,3,102,-22*,0.9,-10
COC(=O)/C=C/S(=O)(=O)c1ccc(NC(C)=O)cc1,12,0,2.1*,-20*,1,6
C=C(C)COc1ccc(-c2[nH]ncc2Oc2cccc(OC)c2)c(O)c1,9,-6,87,52,0.9,-6
Cc1cccc(NC(=O)c2cc(N3CCOCC3)nc3ccccc23)c1,21*,.,98,106,0.8,-14
CCOC(=O)C1=C(C)N2C(=C(C#N)[C@@H]1c1ccc(C(=O)OC)cc1)SC[C@@]2(O)C(C)(C)C,0,6,96,111,1,-2
COc1ccc(/C(N)=C/C(=O)C(C)(C)C)cc1,6,-5,117,115,0.8,1
